This passage reports Ki, Ratio and Recovery time results from ChEMBL document CHEMBL1134955, “Identification and structure-activity studies of novel ultrashort-acting benzodiazepine receptor agonists” (Bioorg Med Chem Lett, 2002).

Assay [1] concerns the target GABA-A receptor; anion channel. As to the kind of experiment: Binding affinity to rat benzodiazepine receptor. In kind it is protein-complex assay. In a few lines: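 Rat BZD receptor membranes incubated with 2 nM [3H]-flunitrazepam and test ligand for 90 min at 4 °C in 50 mM Tris–HCl pH 7.4 with 150 mM NaCl. Twelve-point curves made by 3-fold serial dilution from DMSO stocks, final DMSO ≤0.4%. Nonspecific binding taken with 2'-chlorodiazepam. Filtration through GF/B, ice-cold Tris washes, scintillation counting. Triplicates, at least three runs; Ki reported in nM.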

The target in assay [2] is GABA-A receptor; anion channel (Rattus norvegicus) (UniProt O09028+P15431+P18506+P18508+P19969+P20236+P23574+P23576+P28471+P28473+P30191+P62813+P63079+P63138+Q91ZM7+Q9ES14). Put plainly: Ratio between Ki value (acid) / Ki value (ester) was determined. In kind it is protein-complex assay. Put shortly: (§1)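 Ki of the acid divided by Ki of the matching ester. Both Ki values come from [3H]-flunitrazepam displacement at rat BZD receptor membranes (2 nM radioligand, 90 min, 4 °C, Tris–HCl pH 7.4 with NaCl), with triplicate 12-point curves.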

The test system of assay [3] is Rattus norvegicus. As to the kind of experiment: Loss of righting reflex recovery time (initial) in rat was determined when treated with a dose of 30 mg/Kg. In kind it is functional, organism-based. In a few lines: (§2)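 Rats given an iv bolus in 50% PEG/25% EtOH/25% saline. Scored for time to LRR onset, initial recovery (rights itself three consecutive times) and total recovery (walks without ataxia and pulls up three times when hung from a horizontal wire), in min.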

The test system of assay [4] is Rattus norvegicus. Put plainly: Loss of righting reflex recovery time (total) in rat was determined when treated with a dose of 30 mg/Kg. Format: functional, organism-based. In a few lines: as §2
The nature of assay [5]: Ratio between Ki (acid) / Ki (ester) was determined. In a few lines:
as §1

As a reminder, the Ki is the dissociation constant of the complex between target and ligand, obtained from inhibition or displacement. Turning to `COC(=O)CCNC1N=C(c2ccccc2Cl)c2cc(Cl)ccc2NC1=O` (centres undefined), the Ki in assay [1] turned out to be 0.017 µM. Further, the Ratio in assay [2] is 17.
In assay [1], `CCOC(=O)C[C@@H]1N=C(c2ccccc2F)c2cc(Cl)ccc2NC1=O` returned a Ki of 0.045 µM. Further, the Ratio in assay [2] was determined as 297.
As for `O=C(CC[C@@H]1N=C(c2ccccc2)c2cc(Cl)ccc2NC1=O)OCc1ccccc1`, in assay [1], the Ki is 0.2 µM. In addition, the Recovery time is 15 min with Rattus norvegicus [3] and 22 min in the assay with Rattus norvegicus [4].
`O=C(CC[C@@H]1N=C(c2ccccc2)c2cc([N+](=O)[O-])ccc2NC1=O)OCc1ccccc1` displayed a Ki in assay [1] of 0.124 µM. Further, the Recovery time was 2 min in the assay on Rattus norvegicus [3] and 3 min with Rattus norvegicus [4]. Moreover, the Ratio in assay [2] amounted to 91.
In the case of `COC(=O)CC[C@H]1N=C(c2ccccc2F)c2cc(Cl)ccc2NC1=O`, in assay [1], the affinity, expressed as Ki, was 0.741 µM. In addition, the results for the Recovery time in the assay with Rattus norvegicus [3] and in the assay with Rattus norvegicus [4] were 2 min and 4 min, respectively.
For `CN1C(=O)CN=C(c2ccccc2)c2cc(Cl)ccc21`, the Recovery time in the assay on Rattus norvegicus [3] came to 5 min; with Rattus norvegicus [4] it was 82 min.
`COC(=O)CN[C@H]1N=C(c2ccccc2Cl)c2cc(Cl)ccc2NC1=O` yielded a Ki in assay [1] of 0.023 µM. Besides, the Ratio in assay [2] is 172.
`CC(C)OC(=O)CC[C@@H]1N=C(c2ccccc2F)c2cc(Cl)ccc2NC1=O`: the Ki in assay [1] turned out to be 0.039 µM. The Ratio in assay [2] was 108.
Consider `COC(=O)CCN[C@H]1N=C(c2ccccc2Cl)c2cc(Cl)ccc2NC1=O`, for which the inhibition constant (Ki) in assay [1] was 0.003 µM. The Ratio in assay [2] was determined as 130.
In the case of `COC(=O)CC[C@@H]1N=C(c2ccccc2F)c2ccccc2NC1=O`, the affinity in assay [1], expressed as Ki, was 0.092 µM.
Consider `O=C(C[C@@H]1N=C(c2ccccc2F)c2cc(Cl)ccc2NC1=O)OCc1ccncc1`, for which, in assay [1], affinity was put at a Ki of 0.289 µM.
In the case of `COC(=O)CN[C@@H]1N=C(c2ccccc2Cl)c2cc(Cl)ccc2NC1=O`, the Ki in assay [1] was 0.48 µM. Besides, the Ratio in assay [2] is 9.
Molecule `CCCCOC(=O)CC[C@@H]1N=C(c2ccccc2F)c2cc(Cl)ccc2NC1=O` returned a Ki in assay [1] of 0.242 µM. Further, the Recovery time in the assay on Rattus norvegicus [3] came to 15 min; in the assay on Rattus norvegicus [4], 25 min. For the same molecule, the Ratio in assay [2] is 17.
Molecule `COC(=O)CC[C@@H]1N=C(c2ccccc2F)c2cc(Cl)ccc2NC1=O` returned an inhibition constant Ki in assay [1] of 0.007 µM. The Recovery time in the assay with Rattus norvegicus [3] is 9 min; in the assay on Rattus norvegicus [4], 24 min. Moreover, the Ratio in assay [2] came out at 984.
As to `O=C(C[C@H]1N=C(c2ccccc2)c2cc(Cl)ccc2NC1=O)OCc1ccccc1`, the inhibitory constant (Ki) in assay [1] turned out to be 100 µM.
Molecule `O=C(C[C@@H]1N=C(c2ccccc2)c2cc(Cl)ccc2NC1=O)OCc1ccccc1` yielded an inhibitory constant (Ki) in assay [1] of 1.45 µM. Also, the Recovery time with Rattus norvegicus [3] amounted to 4 min; in the assay on Rattus norvegicus [4], 14 min.
For the molecule `COC(=O)CC[C@@H]1N=C(c2ccccc2F)c2cc([N+](=O)[O-])ccc2NC1=O`, the affinity in assay [1] corresponds to a Ki of 0.007 µM.
Take `COC(=O)CC[C@@H]1N=C(c2ccccc2F)c2cc(Br)ccc2NC1=O`: the inhibitory constant (Ki) in assay [1] came out at 0.003 µM. Moreover, the Recovery time with Rattus norvegicus [3] is 22 min; in the assay on Rattus norvegicus [4], 30 min. The Ratio in assay [2] is 431.
In turn, `Cc1ncc2n1-c1ccc(Cl)cc1C(c1ccccc1F)=NC2` [MIDAZOLAM] had a Ki in assay [1] of 0.002 µM. The Recovery time amounted to 23 min with Rattus norvegicus [3] and 121 min in the assay on Rattus norvegicus [4].
Take `COC(=O)CC[C@@H]1N=C(c2ccccc2)c2cc([N+](=O)[O-])ccc2NC1=O`: the inhibitory constant (Ki) in assay [1] was found to be 0.118 µM. For the same molecule, the Recovery time in the assay on Rattus norvegicus [3] amounted to 2 min; in the assay with Rattus norvegicus [4], 14 min. In addition, the Ratio in assay [2] is 95.
`COC(=O)CCN[C@@H]1N=C(c2ccccc2Cl)c2cc(Cl)ccc2NC1=O` showed a Ki in assay [1] of 0.189 µM. Also, in assay [2], the Ratio was 1.
With `COC(=O)CNC1N=C(c2ccccc2Cl)c2cc(Cl)ccc2NC1=O` (centres undefined), affinity in assay [1] was put at a Ki of 0.053 µM. For the same molecule, the Ratio in assay [2] worked out at 35.
The molecule `O=C(CC[C@@H]1N=C(c2ccccc2F)c2ccccc2NC1=O)OCc1ccccc1` registered a Ki in assay [1] of 0.163 µM.
With `COC(=O)CCC[C@@H]1N=C(c2ccccc2F)c2cc(Cl)ccc2NC1=O`, the Ki in assay [1] came out at 0.003 µM. The Ratio in assay [2] worked out at 186.
Take `O=C(C[C@@H]1N=C(c2ccccc2F)c2cc(Cl)ccc2NC1=O)OCc1ccccc1`: the affinity in assay [1], expressed as Ki, was 0.176 µM. Moreover, the Recovery time in the assay with Rattus norvegicus [3] turned out to be 13 min; in the assay with Rattus norvegicus [4] it was 17 min. In addition, the Ratio in assay [2] amounted to 76.
In assay [1], `O=C(CC[C@@H]1N=C(c2ccccc2F)c2cc(Cl)ccc2NC1=O)OCc1ccccc1` came in with a Ki of 0.029 µM. In addition, the Recovery time with Rattus norvegicus [3] stood at 8 min; in the assay on Rattus norvegicus [4], 19 min. The Ratio in assay [2] came out at 143.
Consider `COC(=O)C[C@@H]1N=C(c2ccccc2F)c2cc(Cl)ccc2NC1=O`, for which the Ki in assay [1] amounted to 0.081 µM. The Ratio in assay [5] was 165.
In the case of `O=C(CC[C@@H]1N=C(c2ccccc2F)c2cc(Cl)ccc2NC1=O)OCc1ccncc1`, the inhibition constant Ki in assay [1] came to 0.034 µM. The Ratio in assay [2] was found to be 124.
